In ChEMBL document CHEMBL4392827, “Tryptamine derivatives disarm colistin resistance in polymyxin-resistant gram-negative bacteria” (Bioorg Med Chem, 2019):

tested on: Acinetobacter baumannii; experiment: Potentiation of colistin-induced antimicrobial activity against colistin-resistant Acinetobacter baumannii 4106 assessed as fold reduction in colistin MIC at 60 uM after 18 hrs by broth microdilution assay; type: functional; conditions: not given
Summary of the method: (§1)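 Checkerboard-style resensitization following adapted CLSI broth microdilution. Bacteria were grown 4–6 h in CAMHB and subcultured to 5×10^5 CFU/mL. Adjuvant was added from DMSO stock and held constant while colistin was serially diluted in the dosed subculture. Plates were incubated stationary at 37°C for 18 h, then MICs were read. Fold reduction was taken relative to the colistin MIC without adjuvant.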

Row | SMILES | fold change (FC)
1 | O=C(NCCc1c[nH]c2ccccc12)c1cncc(Br)c1 | 4
2 | O=C(NCc1c[nH]c2ccccc12)c1cccc(Br)n1 | 32
3 | O=C(NCCc1c[nH]c2ccccc12)c1ccc[nH]1 | 2
4 | O=C(NCCc1c[nH]c2ccccc12)c1ccc(Br)c(Br)n1 | 8
5 | O=C(NCCc1c[nH]c2ccccc12)c1ccccn1 | 8
6 | O=C(NCCc1c[nH]c2ccccc12)c1cc(Br)c(Br)n1Cc1ccccc1 | 8
7 | Cn1c(C(=O)NCCc2c[nH]c3ccccc23)cc(Br)c1Br | 32
8 | O=C(NCCc1c[nH]c2ccccc12)c1cccs1 | 8
9 | O=C(NCCc1cn(Cc2ccccc2)c2ccccc12)c1cc(Br)c(Br)[nH]1 | 0
10 | O=C(NCCc1c[nH]c2ccccc12)c1cc(I)c[nH]1 | 64
11 | Cn1cccc1C(=O)NCCc1c[nH]c2ccccc12 | 2
12 | O=C(NCCc1c[nH]c2ccccc12)c1cc(Br)c(Br)o1 | 64
13 | O=C(NCCc1c[nH]c2ccccc12)c1cc(Br)c(Br)s1 | 32
14 | Cn1cc(Br)cc1C(=O)NCCc1c[nH]c2ccccc12 | 32
15 | O=C(NCCc1c[nH]c2ccccc12)c1sccc1Br | 64
16 | O=C(NC1Cc2ccccc2C1)c1cc(Br)c(Br)[nH]1 | 8

tested on: Klebsiella pneumoniae; experiment: Potentiation of colistin-induced antimicrobial activity against colistin-resistant Klebsiella pneumoniae B9 assessed as fold reduction in colistin MIC at 60 uM after 18 hrs by broth microdilution assay; type: functional; conditions: not given; summary of the method: as §1

Row | SMILES | fold change (FC)
17 | O=C(NCCc1c[nH]c2ccccc12)c1cncc(Br)c1 | 8
18 | O=C(NCc1c[nH]c2ccccc12)c1cccc(Br)n1 | 32
19 | O=C(NCCc1c[nH]c2ccccc12)c1ccc[nH]1 | 0
20 | O=C(NCCc1c[nH]c2ccccc12)c1ccc(Br)c(Br)n1 | 128
21 | O=C(NCCc1c[nH]c2ccccc12)c1ccccn1 | 0
22 | O=C(NCCc1c[nH]c2ccccc12)c1cc(Br)c(Br)n1Cc1ccccc1 | 16
23 | Cn1c(C(=O)NCCc2c[nH]c3ccccc23)cc(Br)c1Br | 256
24 | O=C(NCCc1c[nH]c2ccccc12)c1cccs1 | 0
25 | O=C(NCCc1cn(Cc2ccccc2)c2ccccc12)c1cc(Br)c(Br)[nH]1 | 0
26 | O=C(NCCc1c[nH]c2ccccc12)c1cc(I)c[nH]1 | 2048
27 | Cn1cccc1C(=O)NCCc1c[nH]c2ccccc12 | 0
28 | O=C(NCCc1c[nH]c2ccccc12)c1cc(Br)c(Br)o1 | 512
29 | O=C(NCCc1c[nH]c2ccccc12)c1cc(Br)c(Br)s1 | 512
30 | Cn1cc(Br)cc1C(=O)NCCc1c[nH]c2ccccc12 | 4
31 | O=C(NCCc1c[nH]c2ccccc12)c1sccc1Br | 128
32 | O=C(NC1Cc2ccccc2C1)c1cc(Br)c(Br)[nH]1 | 0

tested on: Acinetobacter baumannii; experiment: Potentiation of colistin-induced antimicrobial activity against colistin-resistant Acinetobacter baumannii ATCC 17978 expressing mcr1 gene assessed as fold reduction in colistin MIC at 60 uM after 18 hrs by broth microdilution assay; type: functional; conditions: not given; summary of the method: as §1

Row | SMILES | fold change (FC)
33 | O=C(NCCc1c[nH]c2ccccc12)c1cncc(Br)c1 | 0
34 | O=C(NCc1c[nH]c2ccccc12)c1cccc(Br)n1 | 0
35 | O=C(NCCc1c[nH]c2ccccc12)c1ccc[nH]1 | 2
36 | O=C(NCCc1c[nH]c2ccccc12)c1ccc(Br)c(Br)n1 | 0
37 | O=C(NCCc1c[nH]c2ccccc12)c1ccccn1 | 0
38 | O=C(NCCc1c[nH]c2ccccc12)c1cc(Br)c(Br)n1Cc1ccccc1 | 2
39 | Cn1c(C(=O)NCCc2c[nH]c3ccccc23)cc(Br)c1Br | 16
40 | O=C(NCCc1c[nH]c2ccccc12)c1cccs1 | 0
41 | O=C(NCCc1cn(Cc2ccccc2)c2ccccc12)c1cc(Br)c(Br)[nH]1 | 0
42 | O=C(NCCc1c[nH]c2ccccc12)c1cc(I)c[nH]1 | 16
43 | Cn1cccc1C(=O)NCCc1c[nH]c2ccccc12 | 0
44 | O=C(NCCc1c[nH]c2ccccc12)c1cc(Br)c(Br)o1 | 16
45 | O=C(NCCc1c[nH]c2ccccc12)c1cc(Br)c(Br)s1 | 16
46 | Cn1cc(Br)cc1C(=O)NCCc1c[nH]c2ccccc12 | 4
47 | O=C(NCCc1c[nH]c2ccccc12)c1sccc1Br | 4
48 | O=C(NC1Cc2ccccc2C1)c1cc(Br)c(Br)[nH]1 | 0

tested on: Escherichia coli; experiment: Potentiation of colistin-induced antimicrobial activity against colistin-resistant Escherichia coli ATCC 25922 expressing mcr1 gene assessed as fold reduction in colistin MIC at 60 uM after 18 hrs by broth microdilution assay; type: functional; conditions: not given; summary of the method: as §1

Row | SMILES | fold change (FC)
49 | O=C(NCCc1c[nH]c2ccccc12)c1cncc(Br)c1 | 0
50 | O=C(NCc1c[nH]c2ccccc12)c1cccc(Br)n1 | 0
51 | O=C(NCCc1c[nH]c2ccccc12)c1ccc[nH]1 | 0
52 | O=C(NCCc1c[nH]c2ccccc12)c1ccc(Br)c(Br)n1 | 0
53 | O=C(NCCc1c[nH]c2ccccc12)c1ccccn1 | 0
54 | O=C(NCCc1c[nH]c2ccccc12)c1cc(Br)c(Br)n1Cc1ccccc1 | 0
55 | Cn1c(C(=O)NCCc2c[nH]c3ccccc23)cc(Br)c1Br | 2
56 | O=C(NCCc1c[nH]c2ccccc12)c1cccs1 | 0
57 | O=C(NCCc1cn(Cc2ccccc2)c2ccccc12)c1cc(Br)c(Br)[nH]1 | 0
58 | Cn1cccc1C(=O)NCCc1c[nH]c2ccccc12 | 0
59 | O=C(NCCc1c[nH]c2ccccc12)c1cc(Br)c(Br)o1 | 2
60 | O=C(NCCc1c[nH]c2ccccc12)c1cc(Br)c(Br)s1 | 2
61 | Cn1cc(Br)cc1C(=O)NCCc1c[nH]c2ccccc12 | 2
62 | O=C(NCCc1c[nH]c2ccccc12)c1sccc1Br | 2
63 | O=C(NC1Cc2ccccc2C1)c1cc(Br)c(Br)[nH]1 | 0

tested on: Acinetobacter baumannii; experiment: Toxicity in Acinetobacter baumannii 4106 after 18 hrs by broth microdilution assay; type: organism-based; conditions: in vitro
Summary of the method: (§2)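 Single-agent MIC per CLSI broth microdilution. Cells from a 4–6 h culture in cation-adjusted Mueller-Hinton broth adjusted to 5 ×10^5 CFU/mL. Compound (DMSO stock) added to 200 μM top concentration and twofold serially diluted six times, with an untreated control row. Plates sealed and incubated stationary at 37°C for 18 h before MIC read.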

Row | SMILES | MIC
64 | O=C(NCCc1cn(Cc2ccccc2)c2ccccc12)c1cc(Br)c(Br)[nH]1 | > 200 µM
65 | O=C(NC1Cc2ccccc2C1)c1cc(Br)c(Br)[nH]1 | > 200 µM

tested on: Klebsiella pneumoniae; experiment: Toxicity in Klebsiella pneumoniae B9 after 18 hrs by broth microdilution assay; type: organism-based; conditions: not given; summary of the method: as §2

Row | SMILES | MIC
66 | O=C(NCCc1cn(Cc2ccccc2)c2ccccc12)c1cc(Br)c(Br)[nH]1 | > 200 µM
67 | O=C(NC1Cc2ccccc2C1)c1cc(Br)c(Br)[nH]1 | > 200 µM

tested on: Acinetobacter baumannii; experiment: Toxicity in Acinetobacter baumannii ATCC 17978 expressing mcr1 gene after 18 hrs by broth microdilution assay; type: organism-based; conditions: not given; summary of the method: as §2

Row | SMILES | MIC
68 | O=C(NCCc1cn(Cc2ccccc2)c2ccccc12)c1cc(Br)c(Br)[nH]1 | > 200 µM
69 | O=C(NC1Cc2ccccc2C1)c1cc(Br)c(Br)[nH]1 | > 200 µM

tested on: Escherichia coli; experiment: Toxicity in Escherichia coli ATCC 25922 after 18 hrs by broth microdilution assay; type: organism-based; conditions: in vitro; summary of the method: as §2

Row | SMILES | MIC
70 | O=C(NCCc1cn(Cc2ccccc2)c2ccccc12)c1cc(Br)c(Br)[nH]1 | > 200 µM
71 | O=C(NC1Cc2ccccc2C1)c1cc(Br)c(Br)[nH]1 | > 200 µM

tested on: Acinetobacter baumannii; experiment: Potentiation of colistin-induced antimicrobial activity against colistin-resistant Acinetobacter baumannii isolate 3941 assessed as fold reduction in colistin MIC at 60 uM after 18 hrs by broth microdilution assay; type: functional; conditions: not given; summary of the method: as §1

Row | SMILES | fold change (FC)
72 | O=C(NCCc1c[nH]c2ccccc12)c1cc(I)c[nH]1 | 64

tested on: Acinetobacter baumannii; experiment: Potentiation of colistin-induced antimicrobial activity against colistin-resistant Acinetobacter baumannii isolate 3942 assessed as fold reduction in colistin MIC at 60 uM after 18 hrs by broth microdilution assay; type: functional; conditions: not given; summary of the method: as §1

Row | SMILES | fold change (FC)
73 | O=C(NCCc1c[nH]c2ccccc12)c1cc(I)c[nH]1 | 32

tested on: Acinetobacter baumannii; experiment: Potentiation of colistin-induced antimicrobial activity against colistin-resistant Acinetobacter baumannii isolate 4112 assessed as fold reduction in colistin MIC at 60 uM after 18 hrs by broth microdilution assay; type: functional; conditions: not given; summary of the method: as §1

Row | SMILES | fold change (FC)
74 | O=C(NCCc1c[nH]c2ccccc12)c1cc(I)c[nH]1 | 32

tested on: Klebsiella pneumoniae; experiment: Potentiation of colistin-induced antimicrobial activity against colistin-resistant Klebsiella pneumoniae isolate A5 assessed as fold reduction in colistin MIC at 60 uM after 18 hrs by broth microdilution assay; type: functional; conditions: not given; summary of the method: as §1

Row | SMILES | fold change (FC)
75 | O=C(NCCc1c[nH]c2ccccc12)c1cc(I)c[nH]1 | 32

tested on: Klebsiella pneumoniae; experiment: Potentiation of colistin-induced antimicrobial activity against colistin-resistant Klebsiella pneumoniae isolate C3 assessed as fold reduction in colistin MIC at 60 uM after 18 hrs by broth microdilution assay; type: functional; conditions: not given; summary of the method: as §1

Row | SMILES | fold change (FC)
76 | O=C(NCCc1c[nH]c2ccccc12)c1cc(I)c[nH]1 | 128

tested on: Acinetobacter baumannii; experiment: Potentiation of colistin-induced antimicrobial activity against colistin-sensitive Acinetobacter baumannii 5075 assessed as fold reduction in colistin MIC at 60 uM after 18 hrs by broth microdilution assay; type: functional; conditions: not given
Summary of the method: (§3)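 Bacteria grown 4–6 h in cation-adjusted Mueller-Hinton broth and diluted to 5 ×10^5 CFU/mL. Adjuvant from DMSO stock held at fixed 60 μM while colistin is twofold serially diluted in the same adjuvant-dosed broth. Plates sealed and kept stationary at 37°C for 18 h. Colistin MIC read and fold reduction taken relative to colistin alone.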

Row | SMILES | fold change (FC)
77 | O=C(NCCc1c[nH]c2ccccc12)c1cc(I)c[nH]1 | 0

tested on: Acinetobacter baumannii; experiment: Potentiation of colistin-induced antimicrobial activity against Acinetobacter baumannii ATCC 17978 assessed as fold reduction in colistin MIC at 60 uM after 18 hrs by broth microdilution assay; type: functional; conditions: not given; summary of the method: as §3

Row | SMILES | fold change (FC)
78 | O=C(NCCc1c[nH]c2ccccc12)c1cc(I)c[nH]1 | 2

tested on: Escherichia coli; experiment: Potentiation of colistin-induced antimicrobial activity against Escherichia coli ATCC 25922 assessed as fold reduction in colistin MIC at 60 uM after 18 hrs by broth microdilution assay; type: functional; conditions: not given; summary of the method: as §3

Row | SMILES | fold change (FC)
79 | O=C(NCCc1c[nH]c2ccccc12)c1cc(I)c[nH]1 | 2

tested on: Klebsiella pneumoniae; experiment: Potentiation of colistin-induced antimicrobial activity against Klebsiella pneumoniae ATCC BAA-2146 expressing NDM1 gene assessed as fold reduction in colistin MIC at 60 uM after 18 hrs by broth microdilution assay; type: functional; conditions: not given; summary of the method: as §3

Row | SMILES | fold change (FC)
80 | O=C(NCCc1c[nH]c2ccccc12)c1cc(I)c[nH]1 | 2
